Experimental data taken from ChEMBL document CHEMBL3124793, “Discovery of spirofused piperazine and diazepane amides as selective histamine-3 antagonists with in vivo efficacy in a mouse model of cognition” (J Med Chem, 2014).
pIC50, pKi: −log10 of the molar value. Converted amounts (≈) assume the structure as drawn. The source made the active and inactive calls. The calls are words filed in the database; no cut-off is given here.

Tests used:
[1] = Intrinsic clearance in rat liver microsomes; format: ADME; settings: read-out: CLH
[2] = Intrinsic clearance in human liver microsomes; format: ADME; settings: read-out: CLH
Procedure, shortened: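 Human liver microsomal clearance, expressed as μL/min/mg.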

[3] = Percentage unbound in rat plasma; format: ADME, cell-free
Procedure, shortened: (§1)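 Plasma protein binding in human or rat plasma, expressed as percent free.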

[4] = Apparent permeability from apical to basolateral side in MDCK cells; format: ADME, cell-based, Canis lupus familiaris; settings: dog
Procedure, shortened: (§2)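 MDCK monolayers; A-to-B Papp in 1 × 10⁻⁶ cm/s; efflux taken as ratio of A-to-B Papp over B-to-A Papp.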

[5] = Percentage unbound in human plasma; format: ADME, cell-free; procedure, shortened: as §1
[6] = Equilibrium solubility of the compound at pH 7.4; format: physicochemical; settings: buffer
Histamine H3 receptor [7] = target: T1, Histamine H3 receptor (Homo sapiens, UniProt Q9Y5N1); assay: Displacement of [3H]-N-alpha-methylhistamine from human histamine H3 receptor expressed in CHOK1 cells after 1.5 hrs by scintillation proximity assay; format: cell-based, CHO-K1
Procedure, shortened: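 Human H3R-CHO-K1 membranes incubated 1.5 h with test compound and [3H]-N-α-methylhistamine in SPA format; nonspecific binding defined with 10 μM imetit; bead-bound radioligand counted. Average of n > 2, standard error <50%.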

Histamine H3 receptor [8] = target: T1, Histamine H3 receptor; assay: Antagonist activity at human histamine H3 receptor long form expressed in CHOK1 cells assessed as inhibition of R-alpha-methylhistamine-induced [35S]GTPgammaS binding after 3 hrs by scintillation proximity assay; format: functional, cell-based, CHO-K1
Procedure, shortened: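 Membranes from CHO-K1 cells stably expressing human H3R long form (445 aa) incubated 3 h with test compound, 25 nM R-α-methylhistamine, 10 μM GDP, 0.2 nM [35S]GTPγS and WGA PVT SPA beads; bead-bound [35S]GTPγS counted by scintillation. Average of n > 2, standard error <20%.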

[9] = target: Voltage-gated inwardly rectifying potassium channel KCNH2 (Homo sapiens, UniProt Q12809); assay: Inhibition of human ERG expressed in CHOK1 cells by electrophysiological analysis
[10] = Octanol-water partition coefficient, log D of the compound by shake flask HPLC analysis; format: physicochemical
Procedure, shortened: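 logD between octanol and water by shake-flask with HPLC analysis.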

Rattus norvegicus [11] = assay: […] clearance in rat at 1.8 umol/kg, iv; format: ADME, organism-based; settings: in vivo
Procedure, shortened: (§3)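 IV dosing in male fasted rats, doses in μmol/kg; mean Vss, half-life and clearance derived; number of rats per compound reported.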

[12] = Half life in rat at 1.8 umol/kg, iv; format: ADME, organism-based; settings: in vivo; procedure, shortened: as §3
[13] = Volume of distribution at steady state in rat at 1.8 umol/kg, iv; format: ADME, organism-based; settings: in vivo, read-out: Vdss; procedure, shortened: as §3
MDCK = assay: Efflux ratio of apparent permeability from apical to basolateral side over basolateral to apical side in MDCK cells; format: ADME, cell-based, Canis lupus familiaris; settings: dog; procedure, shortened: as §2
Rattus norvegicus [14] = assay: […] clearance in rat at 2.1 umol/kg, iv; format: ADME, organism-based; settings: in vivo; procedure, shortened: as §3
[15] = Half life in rat at 2.1 umol/kg, iv; format: ADME, organism-based; settings: in vivo; procedure, shortened: as §3
[16] = Volume of distribution at steady state in rat at 2.1 umol/kg, iv; format: ADME, organism-based; settings: in vivo, read-out: Vdss; procedure, shortened: as §3
Histamine H3 receptor [17] = target: T1, Histamine H3 receptor; assay: Inverse agonist activity at human histamine H3 receptor long form expressed in CHOK1 cells assessed as reduction in [35S]GTPgammaS binding after 3 hrs by scintillation proximity assay; format: functional, cell-based; settings: CHO-K1
Procedure, shortened: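 Basal [35S]GTPγS binding, without agonist stimulation, to membranes expressing recombinant human H3R.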

Rattus norvegicus [18] = assay: […] clearance in rat at 2.3 umol/kg, iv; format: ADME, organism-based; settings: in vivo; procedure, shortened: as §3
[19] = Half life in rat at 2.3 umol/kg, iv; format: ADME, organism-based; settings: in vivo; procedure, shortened: as §3
[20] = Volume of distribution at steady state in rat at 2.3 umol/kg, iv; format: ADME, organism-based; settings: in vivo, read-out: Vdss; procedure, shortened: as §3
Rattus norvegicus [21] = assay: […] clearance in rat at 3.5 umol/kg, iv; format: ADME, organism-based; settings: in vivo; procedure, shortened: as §3
[22] = Half life in rat at 3.5 umol/kg, iv; format: ADME, organism-based; settings: in vivo; procedure, shortened: as §3
[23] = Volume of distribution at steady state in rat at 3.5 umol/kg, iv; format: ADME, organism-based; settings: in vivo, read-out: Vdss
Procedure, shortened: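 Male fasted rats given a single IV dose. Volume of distribution taken as the mean from plasma sampling after the IV dose. Animals per compound: 1 to 7.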

Sequence of Voltage-gated inwardly rectifying potassium channel KCNH2 (Q12809 whole entry): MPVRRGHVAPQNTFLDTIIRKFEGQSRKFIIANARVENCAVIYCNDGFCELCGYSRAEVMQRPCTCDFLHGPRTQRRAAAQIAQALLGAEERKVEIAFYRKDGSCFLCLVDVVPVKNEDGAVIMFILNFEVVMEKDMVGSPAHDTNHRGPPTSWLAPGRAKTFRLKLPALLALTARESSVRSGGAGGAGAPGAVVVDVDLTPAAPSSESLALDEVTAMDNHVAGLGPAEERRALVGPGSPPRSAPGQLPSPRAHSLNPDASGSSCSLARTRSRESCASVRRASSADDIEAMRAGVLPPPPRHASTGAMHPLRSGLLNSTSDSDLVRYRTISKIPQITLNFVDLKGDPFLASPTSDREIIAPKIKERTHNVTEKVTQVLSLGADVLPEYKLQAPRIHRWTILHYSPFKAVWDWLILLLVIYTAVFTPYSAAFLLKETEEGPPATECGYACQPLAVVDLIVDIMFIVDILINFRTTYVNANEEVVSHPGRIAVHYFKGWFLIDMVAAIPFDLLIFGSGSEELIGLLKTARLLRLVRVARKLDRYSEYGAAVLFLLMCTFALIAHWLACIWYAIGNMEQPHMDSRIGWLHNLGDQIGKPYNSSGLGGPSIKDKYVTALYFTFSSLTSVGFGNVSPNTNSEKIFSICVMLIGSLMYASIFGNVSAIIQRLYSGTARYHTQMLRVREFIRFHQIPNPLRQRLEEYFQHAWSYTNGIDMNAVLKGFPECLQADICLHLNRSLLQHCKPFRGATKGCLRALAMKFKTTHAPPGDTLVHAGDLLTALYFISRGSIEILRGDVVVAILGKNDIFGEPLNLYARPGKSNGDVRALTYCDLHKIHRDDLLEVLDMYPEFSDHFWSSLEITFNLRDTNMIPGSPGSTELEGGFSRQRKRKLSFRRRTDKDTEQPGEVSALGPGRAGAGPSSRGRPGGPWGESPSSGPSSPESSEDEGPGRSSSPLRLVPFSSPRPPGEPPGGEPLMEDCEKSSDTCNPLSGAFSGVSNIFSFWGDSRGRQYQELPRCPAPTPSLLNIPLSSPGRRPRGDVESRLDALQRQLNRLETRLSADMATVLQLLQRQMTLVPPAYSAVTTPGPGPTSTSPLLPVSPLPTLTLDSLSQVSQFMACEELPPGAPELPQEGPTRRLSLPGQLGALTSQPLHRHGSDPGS
T1 sequence (Q9Y5N1 whole entry): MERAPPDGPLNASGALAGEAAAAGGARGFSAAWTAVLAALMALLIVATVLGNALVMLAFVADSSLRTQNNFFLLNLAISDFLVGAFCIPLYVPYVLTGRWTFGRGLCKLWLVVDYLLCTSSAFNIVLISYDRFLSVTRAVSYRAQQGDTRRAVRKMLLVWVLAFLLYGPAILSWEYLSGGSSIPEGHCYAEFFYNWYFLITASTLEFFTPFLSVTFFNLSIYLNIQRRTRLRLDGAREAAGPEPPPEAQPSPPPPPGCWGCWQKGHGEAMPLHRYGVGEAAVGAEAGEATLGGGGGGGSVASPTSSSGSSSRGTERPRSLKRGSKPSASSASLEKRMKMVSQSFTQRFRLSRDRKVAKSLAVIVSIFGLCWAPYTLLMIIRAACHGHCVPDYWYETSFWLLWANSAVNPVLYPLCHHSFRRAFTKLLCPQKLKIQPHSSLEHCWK

Compound	microsomal CLint [1] [µL/min/mg]	microsomal CLint [2] [µL/min/mg]	Papp A→B [4] [×10⁻⁶ cm/s]	fraction unbound [5]	solubility thermodynamic [6] [µM]	pKi (Histamine H3 receptor [7])	pIC50 (Histamine H3 receptor [8])	pIC50 [9]	logD [10]	other results
CC(C)N1CCN(C(=O)C2CC23CCN(C2CCOCC2)CC3)CC1 (racemic)	24	< 4	5.4	0.87	> 500	8.52	8.49			fraction unbound [3]: 0.69
O=C(C1CC12CCNCC2)N1CCN(C2CCCCC2)CC1 (racemic)						6.36	6.44	< 4.48	-1	
CC(C)S(=O)(=O)N1CCC2(CCN(C(=O)N3CCCN(C4CCC4)CC3)C2)CC1	34	20	7.8		> 500		8.49	< 4.48	0.8	CL (Rattus norvegicus [11]): 53 mL/min/kg; half-life [12]: 36 min; Vd [13]: 2.1 L/kg; Ratio (MDCK): 6
CC(C)N1CCN(C(=O)C2CC3(CCN(C4CCOCC4)CC3)C2)CC1	< 4	< 4	3.6		> 500	9.52	8.77		-0.74	CL (Rattus norvegicus [14]): 78 mL/min/kg; half-life [15]: 702 min; Vd [16]: 64 L/kg
O=C(C1CC12CCN(C1CCOCC1)CC2)N1CCN(C2CCC2)CC1 (racemic)	< 4	29	3.9	0.91	> 500	8.89	8.44		0.24	fraction unbound [3]: 0.8; Activity (Histamine H3 receptor [17]): Active
O=C(C1CC12CCN(C1CCOCC1)CC2)N1CCN(C2CC2)CC1 (racemic)	20	< 4	8.4		> 500	7.96				
O=C(C1CC12CCC(C1CCCCC1)CC2)N1CCN(C2CCC2)CC1 (racemic)					1 (≈ 0.359 µg/mL)	< 5.00				
O=C(N1CCCN(C2CCC2)CC1)N1CCC2(CCCN(S(=O)(=O)c3ccccc3)C2)C1 (configuration not stated)							8.19	< 4.48	1.74	
O=C(c1ccccc1)N1CCC2(CC1)CCN(C(=O)N1CCN(C3CCC3)CC1)C2	25	18	8.8		> 500		7.89	< 4.48	1.8	CL (Rattus norvegicus [18]): 91 mL/min/kg; half-life [19]: 66 min; Vd [20]: 3.7 L/kg; Ratio (MDCK): 4.5
O=C(C1CC12CCN(C1CCCCC1)CC2)N1CCN(C2CCCCC2)CC1 (racemic)	31	14	< 1.7	0.81	> 500	7.72		4.68		Ratio (MDCK): > 2; fraction unbound [3]: 0.62
O=C(C1CC12CCN(C1CCOCC1)CC2)N1CCN(C2CCCC2)CC1 (racemic)	43	7.2	< 2.2	0.5	> 500	8.85				fraction unbound [3]: 0.65
CC(C)N1CCN(C(=O)N2CCC3(CCCN(C4CCOCC4)C3)C2)CC1 (configuration not stated)							6.85	< 4.48	-0.19	
O=C(c1ccccc1)N1CCC2(CC1)CCN(C(=O)N1CCCN(C3CCC3)CC1)C2							8.44	< 4.48	1.22	
O=C(N1CCCN(C2CCC2)CC1)N1CCC2(CCN(S(=O)(=O)c3ccccc3)CC2)C1							8.57	< 4.48	1.71	
CC(C)N1CCN(C(=O)N2CCC3(CCN(C4CCOCC4)CC3)C2)CC1							7.49	< 4.48	-0.87	
CS(=O)(=O)N1CCC2(CC1)CC(C(=O)N1CCN(C3CCC3)CC1)C2	16	8.3	19	0.67	> 500		7.96		0.97	CL (Rattus norvegicus [21]): 69.8 mL/min/kg; half-life [22]: 24 min; Vd [23]: 1.4 L/kg
